# A selection: hits, their analogues and other compounds. The true share with any hit is near 2.5%.
# SENP8 block-1 = blocks the human protease SENP8. 1.2% of 330,000 active. purified SENP8, Z-RLRGG-aminoluciferin cleavage, luminescence. inhibition, % at 10 µM. Q96LD8. AID 2540; in the data active = inhibition above about 50%
# SENP7 inh = SENP7 protease inhibition; Q9BQF6; recombinant SENP7, Z-RLRGG-aminoluciferin luminescence, 40 min; 1.5% of 330,000 active; inhibition, % at 5 µM;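 active = inhibition above about 50% at the single test dose, limit read from the data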;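 note: plate controls were DMSO with enzyme for no effect and no enzyme buffer wells for full effect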
# SENP1 FRET inh = inhibitors of human SENP1 SUMO protease catalytic domain. recombinant SENP1 catalytic domain, CyPet-SUMO1-YPet FRET cleavage. inhibition, % at 10 µM. 0.21% of 360,000 active. AID 624204;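 active = inhibition at least 30% at 10 µM, raw YFP signal under a set limit, fluorescence ratio 0.5 to 1.5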;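 note: 0% = enzyme with DMSO and 100% = no enzyme wells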
# Target sequence (Q9P0U3 419-644 limits assumed): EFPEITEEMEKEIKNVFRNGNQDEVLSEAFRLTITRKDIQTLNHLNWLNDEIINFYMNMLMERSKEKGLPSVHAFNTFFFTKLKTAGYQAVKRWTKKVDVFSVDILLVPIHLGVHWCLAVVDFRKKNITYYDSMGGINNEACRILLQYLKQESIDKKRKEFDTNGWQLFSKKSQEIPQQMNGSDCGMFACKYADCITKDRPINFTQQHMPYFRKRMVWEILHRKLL
#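 Material – human SENP1 catalytic domain · Input – SENP1 enzyme, 20 pM final · Compound dosing – single concentration of 10 µM compound, 0.5% DMSO final · Timing – enzyme reaction for 50 min at room temperature, dark · Measured by – FRET fluorescence in CFP and YFP emission channels · Control set – no-enzyme wells low, DMSO-plus-enzyme wells high control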
# SENP8 block-2 = blocks human SENP8 cleavage of Nedd8 substrate. recombinant SENP8, Nedd8 substrate fluorescence. inhibition, % at 20 µM. 0.64% of 360,000 active. AID 602440; in the data active = inhibition mostly above about 40%, no sharp cut-off; inactive = mostly below about 27%
# SENP6 block = SENP6 protease inhibition; Q9GZR1; Recombinant SENP6 catalytic domain, aminoluciferin luminescence; inhibition, % at 10 µM; 1.8% of 330,000 active;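 active = inhibition above about 50% at the single tested dose, limit read from the data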;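 note: plate controls were DMSO wells with enzyme for no effect and DMSO wells lacking enzyme for full effect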
# Target sequence (Q9GZR1 628-1112 limits assumed): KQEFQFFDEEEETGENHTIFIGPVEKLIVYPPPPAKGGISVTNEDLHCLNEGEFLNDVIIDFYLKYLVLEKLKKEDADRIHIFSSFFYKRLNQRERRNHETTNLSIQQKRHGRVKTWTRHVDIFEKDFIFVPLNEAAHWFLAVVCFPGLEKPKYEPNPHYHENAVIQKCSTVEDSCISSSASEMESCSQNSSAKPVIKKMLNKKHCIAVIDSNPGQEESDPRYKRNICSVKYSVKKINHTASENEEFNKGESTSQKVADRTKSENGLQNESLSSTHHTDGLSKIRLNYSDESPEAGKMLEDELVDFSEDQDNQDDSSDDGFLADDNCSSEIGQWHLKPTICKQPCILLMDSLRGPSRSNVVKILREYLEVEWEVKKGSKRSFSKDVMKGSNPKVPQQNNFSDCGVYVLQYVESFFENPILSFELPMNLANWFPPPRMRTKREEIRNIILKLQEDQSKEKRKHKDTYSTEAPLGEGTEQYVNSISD
# SENP8 conf = confirmation of human SENP8 protease inhibitors; 40% of 6,200 active; AID 488912; inhibition, % at 12.5 µM; shares compounds with SENP7 inh; Recombinant SENP8, Z-RLRGG-aminoluciferin luminescence, 60 min;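 active = mean inhibition across replicates above about 50%, limit read from the data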
# SENP6 confirm = confirmation of human SENP6 protease inhibitors | shares compounds with SENP7 inh | recombinant SENP6, Z-RLRGG-aminoluciferin luminescence | inhibition, % at 12.5 µM | 58% of 6,200 active | AID 488915
# SENP7 conf = human SENP7 inhibition, confirmed; shares compounds with SENP7 inh; recombinant SENP7, Z-RLRGG-aminoluciferin luminescence, 40 min; inhibition, % at 12.5 µM; 69% of 6,200 active
# Casp3 SENP sel = selectivity test for SENP inhibitors: human caspase-3 inhibition; inhibition, % at 12.5 µM; shares compounds with SENP7 inh; AID 488918; 60% of 6,200 active; purified caspase-3, Z-DEVD-aminoluciferin luminescence, 60 min;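 active = mean inhibition above about 50%, limit read from the data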;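 note: plate controls were enzyme with DMSO for no effect and wells without caspase-3 for full effect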
# Luc interf = interferes with luciferase luminescence in SENP counter-screen | shares compounds with SENP7 inh | Pre-incubated SENP8/Z-RLRGG-aminoluciferin, luciferase luminescence interference | inhibition, % at 12.5 µM | 39% of 6,200 active | AID 488919;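 active = mean inhibition above about 50% when retested at one dose, limit read from the data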;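 note: plate controls were DMSO wells with completed reaction for no effect and substrate without enzyme for full effect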
# * = called active by the depositor; . = no result shown.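 Rule for the calls, unless noted: active = mean inhibition above about 50% in the one-dose retest (limit read from the data); inactive = the rest.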
SMILES,SENP8 block-1,SENP7 inh,SENP1 FRET inh,SENP8 block-2,SENP6 block,SENP8 conf,SENP6 confirm,SENP7 conf,Casp3 SENP sel,Luc interf
CSc1cccc(NC(=O)/C=C/c2ccc(Cl)cc2)c1,38.2,59.2*,0.7,9.4,65.8*,53.8*,58.7*,83.6*,32.9,51.4*
CCCCCCCCCCCCCC(=O)NO,.,.,-0.4,2.8,.,.,.,.,.,.
Cc1cccc(C(=O)Nc2sc3c(c2C(=O)O)CCC3)c1,96.2*,87.3*,1.5,-94.2,98.6*,96.0*,96.4*,100.1*,95.0*,94.3*
COc1ccc(C2c3cc(OC)c(OC)cc3CC3C(=O)OCC32)cc1OC (centres undefined),.,.,-0.9,-8.1,.,.,.,.,.,.
Cc1ccc2c(COC(=O)C3CSC4(C)CCC(=O)N34)cc(=O)oc2c1C (centres undefined),-5.2,-0.2,-2.1,-14.7,-4.4,.,.,.,.,.
Cc1nc2ccc(-c3nc4ccccc4o3)cc2[nH]1,28.4,61.7*,2.4,-361.1,8.2,62.8*,59.3*,84.3*,59.9*,64.5*
Brc1ccc(NC2=Nc3ccccc3CC2)cc1,33.9,44.9,0.2,-0.5,-19.3,.,.,.,.,.
Cc1ccc(-c2nc3ncccc3o2)cc1NC(=O)c1ccc2c(c1)OCO2,.,.,2.1,18.7,.,.,.,.,.,.
COc1ccc(-c2csc(COC(=O)C(C)(C)C)n2)cc1,-4.3,30.7,1.5,14.3,14.0,.,.,.,.,.
O=C(O)c1cc(N/N=C/c2ccc(N3CCOCC3)cc2)ccc1Cl,50.9*,30.8,-8.5,-283.5,-17.3,75.2*,73.4*,94.2*,22.9,74.7*
Cc1ccc2nc(-c3ccc4c(c3)OCCO4)cn2c1,87.0*,94.3*,2.7,-426.3,89.2*,93.3*,93.3*,101.0*,94.3*,92.9*
COC(=O)[C@]12C(=O)NC[C@H](CN1c1ccc(Cl)c(C)c1)N2C,6.3,99.8*,1.7,21.2,-9.3,-29.7,-17.6,-11.1,-11.7,-9.3
Clc1ccccc1-c1nc(-c2ccncc2)no1,75.1*,80.3*,1.1,12.3,81.4*,82.2*,84.1*,97.1*,84.2*,70.6*
FC(F)(F)c1nc2cc3nc4ccccc4[nH]c3cc2n1,49.1,27.9,3.9,8.0,54.0*,66.9*,64.9*,86.0*,80.5*,69.6*
O=C(COC(=O)c1ccc[nH]c1=O)NC1CCCc2ccccc21 (centres undefined),-1.3,6.8,4.1,-445.8,-4.8,.,.,.,.,.
COc1cccc(-c2nnc(SCC(=O)NCc3ccc4c(c3)OCO4)n2Cc2ccco2)c1,-1.4,-5.9,-4.9,24.2,1.2,.,.,.,.,.
COC(=O)c1sc(-c2ccc(Cl)cc2)cc1N,63.3*,67.5*,-6.3,-304.9,81.3*,53.6*,68.8*,91.4*,43.6,15.4
CCc1cc(=O)oc2c3c(cc(OCC(=O)NCc4ccncc4)c12)OC(C)(C)CC3,8.5,-3.1,-0.4,-206.4,51.6*,9.4,7.3,1.3,-1.7,-4.4
O=C(CSc1n[nH]c(-c2cccnc2)n1)Nc1ccccc1C(F)(F)F,2.1,13.0,2.1,9.5,18.1,.,.,.,.,.
CC(C)c1ccc(OCc2ccc(C(=O)N(C)C)o2)cc1,-13.1,-7.9,1.6,-5.4,-18.1,.,.,.,.,.
CCOC(=O)C1(C)CCCN1C(=O)c1ccc(C(=O)OC)cc1 (centres undefined),.,.,3.2,7.5,.,.,.,.,.,.
CCOC(=O)c1cnc2c(N=Nc3ccccc3)c(N)nn2c1N,10.9,70.1*,1.1,25.1,32.4,-8.2,-6.6,4.9,9.3,-4.5
Cn1c(=O)c2sccc2n(Cc2cccc(Br)c2)c1=O,5.6,5.3,0.4,15.0,9.2,.,.,.,.,.
Oc1[nH]c2ccccc2c1N=Nc1ccccc1F,2.5,74.8*,-1.8,24.5,40.9,16.0,11.3,35.4,19.5,11.0
COc1ccc(N2CC(C(=O)N[C@@H](CC(C)C)C(=O)NC3CCCC3)CC2=O)cc1 (some centres undefined),-4.3,-3.5,3.8,11.9,0.6,.,.,.,.,.
SMILES,SENP8 block-1,SENP7 inh,SENP1 FRET inh,SENP8 block-2,SENP6 block,SENP8 conf,SENP6 confirm,SENP7 conf,Casp3 SENP sel,Luc interf
CCN(CC)S(=O)(=O)c1ccc(C)c(C(=O)Oc2cccc(-c3cnc4ccccc4n3)c2)c1,-10.3,0.6,3.0,1.4,0.0,.,.,.,.,.
CNS(=O)(=O)c1cnccc1N1CCN(c2cccc(C(F)(F)F)c2)CC1,1.2,-4.2,-1.4,11.3,2.3,.,.,.,.,.
Cc1cccc2nc(-c3cccnc3)c(Nc3ccccc3)n12,1.6,-1.2,-0.3,-256.4,-11.3,.,.,.,.,.
O=C(O)c1cc(N/N=C/c2ccncc2)ccc1Cl,37.2,41.2,-0.4,-207.8,60.3*,58.1*,54.1*,84.7*,24.6,72.2*
O=C(C1CC(c2ccccc2O)=NO1)N1CCCCC1 (centres undefined),-4.3,73.6*,1.5,3.4,-16.9,-10.8,-6.6,-12.9,7.7,7.3
Cc1ccc(C(C[N+](=O)[O-])c2c(C)[nH]n(-c3ccccc3)c2=O)cc1 (centres undefined),25.7,39.4,-4.6,60.9*,54.1*,24.9,49.5,23.9,3.3,6.1
S=C(Nc1ccc2nccnc2c1)N1CCOCC1,-0.2,-9.7,34.6,-150.9,14.8,.,.,.,.,.
NC1=C(Br)C(=O)c2ccccc2C1=O,53.9*,49.1,2.6,104.3*,76.0*,35.5,63.2*,26.8,77.9*,2.4
Cn1c(CNc2ccc(Br)cc2)nc2ccccc21,59.0*,71.6*,0.6,9.0,69.6*,-3.4,63.4*,86.6*,62.7*,70.1*
COc1ccc(NC(=O)CN2CCC(NC(=O)c3ccc(OC)cc3)CC2)cc1,0.7,8.6,2.1,4.6,0.3,.,.,.,.,.
COc1ccc(C(=O)Nc2ccc(N3CCOCC3)cc2)cc1OC,81.9*,88.9*,0.6,22.7,89.2*,57.8*,85.8*,96.9*,95.1*,19.7
CCOc1ccc(N=Cc2c(O)c3ccccc3oc2=O)cc1,82.9*,93.2*,-19.1,-20.2,91.4*,42.2,42.5,55.8*,38.5,6.8
COc1ccccc1-[n+]1c(C)cc(/C=C2\Sc3ccccc3N2C)cc1C,-0.2,1.6,-34.6,39.3,-3.5,.,.,.,.,.
CC1OC(Nc2cccc3ccccc23)C(O)C(O)C1O (centres undefined),89.2*,4.8,-12.5,-277.4,95.1*,18.3,51.9*,16.4,6.7,4.5
